Tests used:
[1] = target: Major prion protein (Mus musculus) (UniProt P04925); test: Binding affinity to mouse PrPC at 40 uM
Summary of the method: (§1)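 SPR at 25 °C, 30 µL/min. Each PrPC form was amine-coupled at 2 µg/mL onto a CM5 dextran chip via NHS/EDC, with ethanolamine block; flow cell 1 served as control. Ligand at 40 µM, 1 min association, 3 min dissociation, with DMSO calibration. Binding expressed as %RU_max, normalised for immobilised RU and molecular weights.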

[2] = target: Major prion protein (Homo sapiens) (UniProt P04156); test: Binding affinity to truncated human PrPC at 40 uM; summary of the method: as §1
[3] = target: Major prion protein (Homo sapiens) (UniProt P04156); test: Binding affinity to human PrPC at 40 uM; summary of the method: as §1

Chain of Major prion protein (Mus musculus) (P04925 whole entry): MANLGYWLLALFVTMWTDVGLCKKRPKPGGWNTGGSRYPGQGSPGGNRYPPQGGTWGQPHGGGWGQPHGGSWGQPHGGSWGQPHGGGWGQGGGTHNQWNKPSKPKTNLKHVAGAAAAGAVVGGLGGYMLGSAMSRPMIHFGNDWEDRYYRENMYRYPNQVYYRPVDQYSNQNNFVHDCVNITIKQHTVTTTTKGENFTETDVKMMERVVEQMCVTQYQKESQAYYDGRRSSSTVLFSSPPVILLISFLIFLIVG

Row | Compound | RUmax [1] [%] | RUmax [2] [%] | RUmax [3] [%]
1 | N#Cc1c(N)nc(Sc2ccccc2)c(C#N)c1-c1ccccc1 | 0 | 0 | 0
2 | COC(=O)c1ccc(Sc2nc(N)c(C#N)c(-c3ccc(O)cc3)c2C#N)cc1 | 0 | 0 | 0
3 | COc1ccc(-c2c(C#N)c(N)nc(Sc3ccccc3)c2C#N)cc1 | 0 | 0 | 0
4 | COC(=O)c1ccc(-c2c(C#N)c(N)nc(Sc3ccc(C(=O)O)cc3)c2C#N)cc1 | 8.5 | 0 | 5.9
5 | CS(=O)(=O)c1ccc(-c2c(C#N)c(N)nc(Sc3ccc(O)cc3)c2C#N)cc1 | 0 | 0 | 0
6 | COc1cccc(-c2c(C#N)c(N)nc(Sc3ccccc3)c2C#N)c1 | 0 | 0 | 0
7 | COc1ccc(-c2c(C#N)c(N)nc(Sc3cccc(Cl)c3)c2C#N)cc1 | 0 | 0 | 0
8 | N#Cc1c(N)nc(Sc2cccc(Cl)c2)c(C#N)c1-c1ccc(Cl)cc1 | 52.3 | 56.5 | 119
9 | COc1cccc(-c2c(C#N)c(N)nc(Sc3cccc(Cl)c3)c2C#N)c1 | 0 | 6.7 | 8.6
10 | N#Cc1c(N)nc(Sc2ccc(Cl)cc2)c(C#N)c1-c1ccccc1 | 0 | 11.4 | 0
11 | CC(=O)Nc1ccc(Sc2nc(N)c(C#N)c(-c3c(F)cccc3F)c2C#N)cc1 | 40.1 | 20 | 37.3
12 | COC(=O)c1ccc(-c2c(C#N)c(N)nc(Sc3ccc(O)cc3)c2C#N)cc1 | 0 | 0 | 0
13 | CC(=O)c1ccc(-c2c(C#N)c(N)nc(Sc3ccc(O)cc3)c2C#N)cc1 | 0 | 0 | 0
14 | N#Cc1c(N)nc(Sc2ccc(O)cc2)c(C#N)c1-c1ccc(O)c(F)c1 | 53.8 | 28 | 44.2
15 | N#Cc1c(N)nc(Sc2ccccc2F)c(C#N)c1-c1cccc(O)c1 | 18.8 | 9.2 | 17.2
16 | COC(=O)c1ccc(Sc2nc(N)c(C#N)c(-c3ccc(C(=O)OC)cc3)c2C#N)cc1 | 0 | 0 | 0
17 | CC(=O)Nc1ccc(Sc2nc(N)c(C#N)c(-c3cc(F)cc(F)c3)c2C#N)cc1 | 0 | 0 | 0
18 | COC(=O)c1ccc(-c2c(C#N)c(N)nc(Sc3cccc(Cl)c3)c2C#N)cc1 | 0 | 0 | 0
19 | COC(=O)c1ccc(-c2c(C#N)c(N)nc(Sc3cccc(C(=O)OC)c3)c2C#N)cc1 | 0 | 0 | 0
20 | COC(=O)c1ccc(-c2c(C#N)c(N)nc(Sc3ccc(NC(C)=O)cc3)c2C#N)cc1 | 13.3 | 6.4 | 9.4
21 | N#Cc1c(N)nc(Sc2ccc(O)cc2)c(C#N)c1-c1cccc(O)c1 | 43.1 | 23.1 | 34
22 | COC(=O)c1ccc(Sc2nc(N)c(C#N)c(-c3ccccc3)c2C#N)cc1 | 0 | 0 | 0
23 | COC(=O)c1cccc(Sc2nc(N)c(C#N)c(-c3ccccc3)c2C#N)c1 | 33.2 | 26.8 | 125
24 | N#Cc1c(N)nc(Sc2cccc(Cl)c2)c(C#N)c1-c1ccccc1 | 0 | 0 | 0
25 | N#Cc1c(N)nc(Sc2ccc(O)cc2)c(C#N)c1-c1ccc(O)c(Cl)c1 | 64.6 | 33.4 | 53.4
26 | N#Cc1c(N)nc(Sc2cccc(O)c2)c(C#N)c1-c1ccccc1 | 60.6 | 37.6 | 70.3
